Series [1] is described as follows: Antiproliferative activity against human Nc37 cells assessed as cell viability at 0.1 mM after 72 hrs by trypan blue dye based hemocytometer analysis relative to control. Details: species or system NC-37. The following applies: read-out: Activity. Put shortly: (§1)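 Nc 37 (normal donor buffy coat), RPMI 6410 (myeloblastic leukemia) and murine L1210 cells. Compound dissolved in Me2SO, held at 37° overnight for sterilization, diluted in RPMI 1640 + 10% fetal calf serum to final 10⁻⁴ M with 0.5% Me2SO. Unagitated tubes seeded at 2–5 × 10⁵ cells/ml from log-phase stocks. Trypan blue (0.05%) hemocytometer counts every 24 h. Viable density versus control at 72 h banded into rating categories.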

Series [2] can be described thus: Antiproliferative activity against human RPMI6410 cells assessed as cell viability at 0.1 mM after 72 hrs by trypan blue dye based hemocytometer analysis relative to control. Particulars: RPMI 6410, 72 h, read-out: Activity. In kind it is functional. In a few lines: as §1
For another series, the system named is L1210. The series can be described thus: Antiproliferative activity against mouse L1210 cells assessed as cell viability at 0.1 mM after 72 hrs by trypan blue dye based hemocytometer analysis relative to control. In kind it is functional. The following applies: L1210, 72 h, read-out: Activity. In a few lines: as §1
Series [3] in a line: Antiproliferative activity against human RPMI6410 cells assessed as growth inhibition at 0.1 mM. Particulars: RPMI 6410. Type of series: functional. In a few lines: as §1

In the case of `c1ccc(CNc2ncnc3[nH]ncc23)cc1`, the viability at 72 h, 100 µM in series [1] came out at 30%. Also, the viability at 100 µM in series [2] was 30%; with L1210, 0%.
`CCNc1ncnc2[nH]ncc12`: the viability at 72 h, 100 µM in series [1] was found to be 90%. Further, the viability at 100 µM in series [2] was 90%; with L1210, 60%.
As for `CC(C)Nc1ncnc2[nH]ncc12`, in series [1], the viability at 72 h, 100 µM is 30%. Also, the viability at 100 µM in series [2] was determined as 60%; in the series on L1210 it was 90%.
Take `CCCCNC(=O)Nc1ncnc2[nH]cnc12`: the inhibition (commonly the share of the control response that was lost under treatment) at 100 µM in series [3] turned out to be 70%.
Turning to `C=CCNc1ncnc2[nH]ncc12`, the viability at 72 h, 100 µM in series [1] stood at 60%. Also, the viability at 100 µM was found to be 30% in series [2] and 60% in the series with L1210.
On to `O=C(O)CNC(=O)Nc1ncnc2[nH]ncc12`, for which, in series [1], the viability at 72 h, 100 µM was determined as 90%. In addition, the viability at 100 µM amounted to 60% in series [2] and 80% in the series on L1210.
The like results for `CC(C)NC(=O)Nc1ncnc2[nH]ncc12` were, in that order, 30%, 80% and 80%.
The like results for `C=CCNC(=O)Nc1ncnc2[nH]ncc12` were, in that order, 30%, 90% and 0%.
The like results for `C#CCNC(=O)Nc1ncnc2[nH]ncc12` were, in that order, 90%, 30% and 60%.
As to `CCCCNC(=O)Nc1ncnc2[nH]ncc12`, the viability at 72 h, 100 µM in series [1] was found to be 80%. For the same compound, the viability at 100 µM worked out at 80% in series [2] and 60% in the series with L1210.
As for `CC(C)CNC(=O)Nc1ncnc2[nH]ncc12`, the viability at 72 h, 100 µM in series [1] is 60%. Also, the viability at 100 µM (in series [2]; in the series on L1210) was 60% in each case.
With `CC(C)(C)NC(=O)Nc1ncnc2[nH]ncc12`, the viability at 72 h, 100 µM in series [1] was 60%. Besides, the figures for the viability at 100 µM (in series [2]; in the series with L1210) were 60% and 30%, respectively.
`CCCCCNC(=O)Nc1ncnc2[nH]ncc12`: the viability at 72 h, 100 µM in series [1] came out at 0%. In addition, the viability at 100 µM (in series [2]; in the series with L1210) was 30% in each case.
Regarding `CC(C)CCNC(=O)Nc1ncnc2[nH]ncc12`, the viability at 72 h, 100 µM in series [1] came out at 60%. The viability at 100 µM (in series [2]; in the series with L1210) was 60% throughout.
Turning to `CC(C)(C)CNC(=O)Nc1ncnc2[nH]ncc12`, the viability at 72 h, 100 µM in series [1] came out at 60%. Further, the viability at 100 µM in series [2] was 60%; in the series on L1210, 30%.
Turning to `C[C@@H](O)[C@H](NC(=O)Nc1ncnc2[nH]ncc12)C(=O)O`, the viability at 72 h, 100 µM in series [1] was 30%. The viability at 100 µM (in series [2]; in the series with L1210) was 30% in each case.
On to `CCCCCCCCNC(=O)Nc1ncnc2[nH]ncc12`, for which, in series [1], the viability at 72 h, 100 µM came to 0%. Moreover, the viability at 100 µM (in series [2]; in the series with L1210) was 0% throughout.
As to `CCOCCNC(=O)Nc1ncnc2[nH]ncc12`, in series [1], the viability at 72 h, 100 µM was found to be 80%. For the same compound, the values for the viability at 100 µM (in series [2]; in the series on L1210) were 30% and 80%, respectively.
`O=C(Nc1ncnc2[nH]ncc12)NC12CC3CC(CC(C3)C1)C2`: the viability at 72 h, 100 µM in series [1] came to 30%. Moreover, the viability at 100 µM came to 30% in series [2] and 0% in the series on L1210.
For `O=C(NCCCc1ccccc1)Nc1ncnc2[nH]ncc12`, the viability at 72 h, 100 µM in series [1] worked out at 30%. Besides, the viability at 100 µM (in series [2]; with L1210) was 60% in each case.
On to `O=C(NCCCCc1ccccc1)Nc1ncnc2[nH]ncc12`, for which the viability at 72 h, 100 µM in series [1] turned out to be 60%. Further, the values for the viability at 100 µM (in series [2]; in the series on L1210) were 80% and 30%, respectively.
The like results for `O=C(Nc1ccccc1)Nc1ncnc2[nH]ncc12` were, in that order, 90%, 30% and 60%.
Turning to `O=C(Nc1ccccc1F)Nc1ncnc2[nH]ncc12`, the viability at 72 h, 100 µM in series [1] worked out at 90%. Moreover, the viability at 100 µM (in series [2]; in the series with L1210) was 60% each time.
Consider `O=C(Nc1ccccc1Cl)Nc1ncnc2[nH]ncc12`, for which the viability at 72 h, 100 µM in series [1] amounted to 90%. For the same compound, the figures for the viability at 100 µM (in series [2]; in the series with L1210) were 80% and 60%, respectively.
Taken in the same sequence, the figures for `O=C(Nc1cccc(Cl)c1)Nc1ncnc2[nH]ncc12` were 0%, 0% and 0%.
Taken in the same sequence, the figures for `O=C(Nc1ccc(Cl)cc1)Nc1ncnc2[nH]ncc12` were 30%, 30% and 30%.
As to `CCCCCNC(=O)Nc1ncnc2[nH]cnc12`, in series [3], the inhibition at 100 µM was found to be 70%.
Still for that read-out and setting: the same measure for `CC(C)CCNC(=O)Nc1ncnc2[nH]cnc12`: 70%.
For the compound `CC(C)CCNc1ncnc2[nH]ncc12`, in series [1], the viability at 72 h, 100 µM is 0%. In addition, the figures for the viability at 100 µM (in series [2]; in the series with L1210) were 30% and 0%, respectively.

The values are drawn from ChEMBL document CHEMBL3272068, “Synthesis and biological activities of some N4-substituted 4-aminopyrazolo(3,4-d)pyrimidines” (J Med Chem, 1976).
